# Assay results gathered from unrelated publications.
# Compare with care: the assays were run in different laboratories.
# Cell line: A549
# Effect on: cell growth or viability
Compound,method,concentration,inhibition
O=C(CN1C(=O)/C(=C/c2ccc([N+](=O)[O-])cc2)SC1=S)Nc1ccccc1,MTT,10 µM,24.4%
COc1ccc2c(c1)C(=NNc1nc3ccccc3n(C)c1=O)C(=O)N2,,30 µM,85.9%
O=C(CN1C(=O)/C(=C/c2cccc([N+](=O)[O-])c2)SC1=S)Nc1ccccc1,MTT,10 µM,22.2%
Cc1c(-c2cccc(C(F)(F)F)c2)sc2[nH]c(=O)n([C@H](C)c3cccc4ccccc34)c(=O)c12,,10 µM,> 80%
CN1C(=O)/C(=N\NC(=O)c2cc3ccccc3[nH]2)c2cc(Cl)ccc21,,30 µM,95.8%
COc1ccc(-c2nc(NN=C3C(=O)Nc4ccc(Br)cc43)c3ccccc3n2)cc1OC,,10 µM,77.1%
O=C(CN1C(=O)/C(=C/c2cccc(F)c2)SC1=S)Nc1ccccc1,MTT,10 µM,26.1%
Cn1c(=O)c(NN=C2C(=O)Nc3ccccc32)nc2ccccc21,,30 µM,95.2%
COc1ccc(/C=C2\SC(=S)N(CC(=O)Nc3ccccc3)C2=O)cc1,MTT,10 µM,23%
COc1cc2ncnc(NN=C3C(=O)Nc4ccc(Br)cc43)c2cc1OC,,10 µM,-4.3%
CCN(CC)CCNC(=O)c1c(C)[nH]c(/C=C2\C(=O)Nc3ccc(F)cc32)c1C,,30 µM,85.7%
COc1cc(CNC(=O)CCCC/C=C/C(C)C)ccc1O,SRB,10 µM,0%
CN1C(=O)/C(=N\NC(=O)c2cc3ccccc3[nH]2)c2cc(Br)ccc21,,30 µM,97.4%
O=C(CN1C(=O)/C(=C/c2ccc(Cl)cc2)SC1=S)Nc1ccccc1,MTT,10 µM,36.7%
COc1ccc2c(c1)/C(=N/NC(=O)c1cc3ccccc3[nH]1)C(=O)N2,,30 µM,85.3%
COc1cccc(NC(=O)CN2C(=O)/C(=C/c3ccc(F)cc3)SC2=S)c1,MTT,10 µM,22.3%
Cc1ccc2c(c1)C(=NNc1nnc(Cc3ccccc3)c3ccccc13)C(=O)N2,,30 µM,85%
O=C1Nc2ccc(F)cc2/C1=N/NC(=O)c1cc2ccccc2[nH]1,,30 µM,6.9%
COc1cc2ncnc(NN=C3C(=O)Nc4ccc(F)cc43)c2cc1OC,,10 µM,7.1%
O=C1Nc2ccc(Cl)cc2/C1=N/NC(=O)c1cc2ccccc2[nH]1,,30 µM,60.6%
